The text below walks through data of ChEMBL document CHEMBL3526048, “In vitro metabolism of rivoglitazone, a novel peroxisome proliferator-activated receptor γ agonist, in rat, monkey, and human liver microsomes and freshly isolated hepatocytes” (Drug Metab Dispos, 2011).

Series [1] is described as follows: Drug metabolism in monkey hepatocytes assessed as formation of 2-mercapto-3-(4-((6-methoxy-1-methyl-1H-benzo[d]imidazol-2-yl)methoxy)phenyl)propanamide at 30 uM after 3 hrs by radio-HPLC/LC-MS/MS analysis in presence of NADPH-generating system and NADPH-generating system/SAM. The following applies: cynomolgus monkey.
Series [2] deals with T1, UDP-glucuronosyltransferase 1A3 (Homo sapiens, UniProt P35503).
T1 sequence (P35503 whole entry): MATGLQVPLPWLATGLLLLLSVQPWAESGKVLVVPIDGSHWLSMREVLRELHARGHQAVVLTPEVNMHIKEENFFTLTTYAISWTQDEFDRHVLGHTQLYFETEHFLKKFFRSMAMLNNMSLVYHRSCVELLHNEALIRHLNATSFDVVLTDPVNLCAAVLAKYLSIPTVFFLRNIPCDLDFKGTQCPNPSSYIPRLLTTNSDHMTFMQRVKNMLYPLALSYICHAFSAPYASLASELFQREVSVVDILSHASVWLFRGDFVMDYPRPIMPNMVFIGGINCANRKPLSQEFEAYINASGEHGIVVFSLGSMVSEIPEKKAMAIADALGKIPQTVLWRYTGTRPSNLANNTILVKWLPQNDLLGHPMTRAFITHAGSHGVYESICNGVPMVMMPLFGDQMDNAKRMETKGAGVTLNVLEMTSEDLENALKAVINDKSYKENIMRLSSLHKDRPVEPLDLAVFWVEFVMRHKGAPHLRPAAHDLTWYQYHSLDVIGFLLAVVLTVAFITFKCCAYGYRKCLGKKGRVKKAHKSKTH
Kind of series: Activity of human UGT1A3 expressed in microsomes isolated from baculovirus infected insect cell assessed as enzyme-mediated 3-(4-((6-methoxy-1-methyl-1H-benzo[d]imidazol-2-yl)methoxy)phenyl)-2-(methylthio)propanamide formation at 20 uM after 4 hrs by radio-HPLC/LC-MS/MS analysis in presence of NADPH-generating system/SAM in presence of UDPGA and UDPGA/SAM. The format is ADME.

Series [3] deals with T1, UDP-glucuronosyltransferase 1A3. Kind of series: Activity of human UGT1A3 expressed in microsomes isolated from baculovirus infected insect cell assessed as enzyme-mediated 5-(4-((6-methoxy-1H-benzo[d]imidazol-2-yl)methoxy)benzyl)thiazolidine-2,4-dione formation at 20 uM after 4 hrs by radio-HPLC/LC-MS/MS analysis in presence of NADPH-generating system and NADPH-generating system/SAM in presence of UDPGA and UDPGA/SAM. The format is ADME.

A further series has as its target T2, Cytochrome P450 1A2 (Homo sapiens, UniProt P05177).
T2 sequence (P05177 whole entry): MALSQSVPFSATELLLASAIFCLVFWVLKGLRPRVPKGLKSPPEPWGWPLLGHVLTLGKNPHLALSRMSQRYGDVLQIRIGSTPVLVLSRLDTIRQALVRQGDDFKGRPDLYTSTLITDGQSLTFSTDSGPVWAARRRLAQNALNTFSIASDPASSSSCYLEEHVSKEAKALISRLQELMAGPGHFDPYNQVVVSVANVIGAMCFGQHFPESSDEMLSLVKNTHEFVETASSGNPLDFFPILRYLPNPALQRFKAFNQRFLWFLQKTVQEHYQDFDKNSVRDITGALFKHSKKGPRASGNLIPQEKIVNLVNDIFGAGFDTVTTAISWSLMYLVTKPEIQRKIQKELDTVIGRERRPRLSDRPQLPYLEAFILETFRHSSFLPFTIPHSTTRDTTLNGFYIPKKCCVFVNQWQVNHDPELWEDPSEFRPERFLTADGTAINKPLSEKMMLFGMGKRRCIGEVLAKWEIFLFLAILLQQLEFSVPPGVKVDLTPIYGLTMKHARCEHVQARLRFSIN
The experiment in a line: Activity of human CYP1A2 expressed in microsomes isolated from baculovirus infected insect cell assessed as enzyme-mediated 2-amino-3-((1-carboxy-2-(4-((6-methoxy-1-methyl-1H-benzo[d]imidazol-2-yl)methoxy)phenyl)ethyl)disulfanyl)propanoic acid formation at 20 uM after 2 hrs by radio-HPLC/LC-MS/MS analysis. The series is classed as ADME. An outline of the steps:
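Baculovirus/insect-cell microsomes expressing single human CYPs, 1 mg/ml protein, with 50 mM potassium phosphate (pH 7.4) or 100 mM Tris-HCl (pH 7.5). NADPH-generating system: 2 mM NADP⁺, 20 mM glucose 6-phosphate, 2 units/ml G6PDH, 10 mM MgCl₂. [¹⁴C]rivoglitazone at 20 μM, 2 h at 37°C with shaking. Control used insect-cell control supersomes. Stopped with acetonitrile; supernatant concentrated under nitrogen; metabolites analysed by radio-HPLC, LC-MS and LC-MS/MS.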

Series [4] in a line: Drug metabolism in monkey hepatocytes assessed as formation of 5-hydroxy-5-(4-((6-methoxy-1-methyl-1H-benzo[d]imidazol-2-yl)methoxy)benzyl)thiazolidine-2,4-dione at 30 uM after 3 hrs by radio-HPLC/LC-MS/MS analysis in presence of NADPH-generating system and NADPH-generating system/SAM. The note with it: cynomolgus monkey.
Series [5] concerns the target T3, UDP-glucuronosyltransferase 2B15 (Homo sapiens, UniProt P54855).
T3 sequence (P54855 whole entry): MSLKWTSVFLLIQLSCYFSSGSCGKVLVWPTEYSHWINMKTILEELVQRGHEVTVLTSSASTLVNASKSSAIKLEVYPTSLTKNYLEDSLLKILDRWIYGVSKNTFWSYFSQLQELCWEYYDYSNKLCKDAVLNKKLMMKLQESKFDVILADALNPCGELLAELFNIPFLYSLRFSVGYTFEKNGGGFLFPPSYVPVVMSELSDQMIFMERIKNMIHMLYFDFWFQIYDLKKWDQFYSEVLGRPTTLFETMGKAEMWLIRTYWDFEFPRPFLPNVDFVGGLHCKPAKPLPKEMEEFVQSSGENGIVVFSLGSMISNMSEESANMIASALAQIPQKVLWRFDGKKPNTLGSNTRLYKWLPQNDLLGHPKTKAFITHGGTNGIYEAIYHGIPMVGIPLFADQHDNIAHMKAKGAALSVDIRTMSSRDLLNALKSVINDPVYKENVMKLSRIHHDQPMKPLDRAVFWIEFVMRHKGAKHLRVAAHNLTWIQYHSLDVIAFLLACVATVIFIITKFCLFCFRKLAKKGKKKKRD
The experiment in a line: Activity of human UGT2B15 expressed in microsomes isolated from baculovirus infected insect cell assessed as enzyme-mediated (2S,3S,4S,5R,6R)-6-((1-carboxy-2-(4-((6-methoxy-1-methyl-1H-benzo[d]imidazol-2-yl)methoxy)phenyl)ethylthio)carbonylamino)-3,4,5-trihydroxytetrahydro-2H-pyran-2-carboxylic acid formation at 20 uM after 4 hrs by radio-HPLC/LC-MS/MS analysis in presence of UDPGA. The series is classed as ADME.

A further series deals with Liver microsome. The experiment in a line: Drug metabolism in human liver microsomes assessed as formation of 3-(4-((6-methoxy-1-methyl-1H-benzo[d]imidazol-2-yl)methoxy)phenyl)-2-(methylsulfonyl)propanamide at 20 uM after 2 hrs by radio-HPLC/LC-MS/MS analysis in presence of NADPH-generating system/SAM. The series is classed as ADME.

Turning to `COc1ccc2nc(COc3ccc(C[14CH]4SC(=O)NC4=O)cc3)n(C)c2c1.Cl` (racemic), the Drug metabolism entry in series [1] is listed as “metabolite_not_detected”; in series [2], “metabolite_not_detected”; in series [3] it was “metabolite_not_detected”; on Cytochrome P450 1A2, “metabolite_not_detected”; in series [4], “metabolite_detected”; in series [5] it was “metabolite_not_detected”. Besides, the Drug metabolism result in the series with Liver microsome is “metabolite_detected”.
